PubChem BioAssay
A number with no mark means an inactive call. The source made the active and inactive calls.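 Rule for the calls: active = viability at or below 30% in both replicate assays; inconclusive = viability at or below 30% in just one of the two assays; inactive = the rest.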

assay: HUVEC growth inhibition – cell-based, human, primary screen (AID 575); conditions: HUVEC proliferation, CellTiter-Glo luminescence, 72 h; at 10 µM; active compounds read low;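 note: 100% = median of untreated cell wells with 0.1% DMSO on each plate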
Method in brief: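 Assay system: primary human umbilical vein endothelial cells / Buffer or medium: endothelial basal medium with 2% FBS plus growth supplements / Compound dosing: one dose, 10 µM final, 0.1% DMSO / Timing: 72 h treatment at 37 °C / Signal: CTG luminescence / Benchmarks: 32 DMSO-only cell-control wells (high), 32 MePR drug-control wells (low) per plate / Plate: collagen-coated 384-well format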

Row | Compound | viability
1 | CN(Cc1cccs1)c1ncnc2sccc12 | 70.7%
2 | CCOC(=O)N1CCN(C(=O)CN(c2ccc(C)cc2)S(=O)(=O)c2c(C)noc2C)CC1 | 106%
3 | Cc1c2c(nc3nc4ccccc4n13)CC(C)(C)CC2=O | 91.1%
4 | COc1ccccc1OC(=O)c1ccc2nsnc2c1 | 91.8%
5 | CCN(CCCNC(=O)c1cn(CC)c2ccc(S(=O)(=O)N(C)C)cc2c1=O)c1cccc(C)c1 | 61.6%
6 | O=C(O)C1CC(=O)N(c2ccc(OCc3ccccc3Cl)cc2)C1 (stereo not given) | 95.9%
7 | C=CCOc1ccc(C2C(C(=O)c3ccco3)=C(O)C(=O)N2Cc2cccnc2)cc1 (stereo not given) | 119%
8 | [N-]=[N+]=CC(=O)CC(c1ccccc1)N1C(=O)c2ccccc2C1=O (stereo not given) | 97.8%
9 | CCC1(c2ccc(F)cc2)NC(=O)N(CC(=O)c2ccc[nH]2)C1=O (stereo not given) | 99.3%
10 | c1csc(-c2nc3nc4ccccc4nc3n2Cc2ccc3c(c2)OCO3)c1 | 61.6%
11 | Cc1n[nH]c(C)c1S(=O)(=O)N1CCN(c2ccccn2)CC1 | 111%
12 | Cn1c(=O)c2c(nc(NCCc3ccccc3)n2CC(=O)NCCc2ccccc2)n(C)c1=O | 99.9%
13 | Cc1cc(Br)ccc1NC(=O)CCN1C(=O)c2ccncc2C1=O | 86.1%
14 | COc1ccccc1Oc1coc2c(CN3CCN(C)CC3)c(O)ccc2c1=O | 96.1%
15 | O=C(Nc1ccccc1N1CCN(c2ccc(F)cc2)CC1)c1ccccc1 | 78.5%
16 | c1ccc(Cc2ccc(OCCn3cncn3)cc2)cc1 | 98.6%
17 | Cc1cccc(Nc2nc3c(c(=O)n(C)c(=O)n3C)n2Cc2ccccc2)c1 | 93.2%
18 | Cc1nn(C)c(C)c1CNC(=O)c1cc2n(n1)C(C(F)(F)F)CC(c1cccs1)N2 (stereo not given) | 107%
19 | COc1ccc(CNc2nc3nc(C)cc(C)n3n2)cc1OC | 111%
20 | CCOC(=O)c1ccc(N2C(=O)C3CC=CCC3C2=O)cc1 (stereo not given) | 92.8%

Row | Compound | viability
21 | CC(C(=O)NCCCN1CCOCC1)n1cccc1C(=O)c1ccccc1 (stereo not given) | 97.4%
22 | Cc1nc(NC2=NCN(CC3CCCO3)CN2)nc2ccccc12 (stereo not given) | 86.2%
23 | COCCOC(=O)C1=C(N)OC2=C(C(=O)CC(C)(C)C2)C1c1cccnc1 (stereo not given) | 101%
24 | CC(C)(C)NCc1cc2ccccc2[nH]c1=O | 99.1%
25 | COc1ccc(-c2noc(-c3cc(Cl)ccc3Cl)n2)cc1OC | 94.9%
26 | CCC(=O)Nc1ccc(Cl)c(NC(=O)C(C)C)c1 | 87.9%
27 | COC(=O)c1cc2ccsc2n1CC(=O)Nc1cc(C)cc(C)c1 | 64%
28 | COc1ccc(-c2nnc(SCC#N)o2)cc1 | 107%
29 | Cc1nc(C)c(C(=O)C2=C(O)C(=O)N(CCN3CCOCC3)C2c2cccnc2)s1 (stereo not given) | 99.1%
30 | Cc1ccc(NC(=O)CCC(=O)OCC(F)(F)C(F)F)cc1 | 117%
31 | CN(C)c1ccc2c(c1)OC(N)=C(C#N)C2c1cccc(F)c1 (stereo not given) | 17.2% (active)
32 | CCN1CCN(CCCNC(=O)C2c3ccccc3C(=O)N(C)C2c2ccc(OC)cc2)CC1 (stereo not given) | 95.9%
33 | Cc1oc(-c2ccc(Cl)cc2)nc1CS(=O)CC(=O)NCCCN(C)C1CCCCC1 (stereo not given) | 66.3%
34 | CC(C)CCN1CC(C(=O)NCc2ccccc2)CC1=O (stereo not given) | 88%
35 | CC1CCN(S(=O)(=O)c2ccc3[nH]cc(C(=O)NCCN4CCOCC4)c(=O)c3c2)CC1 | 94%
36 | Cc1ccc(S(=O)(=O)N(C)Cc2cc3ccccc3[nH]c2=O)cc1 | 111%
37 | CC(=O)N1CCN(c2ccc(S(=O)(=O)N3CCCCC3)cn2)CC1 | 101%
38 | CCOC(=O)c1cnc(-n2nc(C)cc2C)nc1Nc1cccc(C(C)=O)c1 | 95.7%
39 | Fc1ccc(NCc2nnc(SCc3nnc(-c4ccccc4)o3)n2CC2CCCO2)cc1 (stereo not given) | 97.8%
40 | O=C1Nc2ccccc2OC1CC(=O)N1CCCC1 (stereo not given) | 94.7%
